The structures appear in SMILES notation. Peptide text beside a SMILES is read from it. * marks the point of attachment. Nonanoyl = CCCCCCCCC(=O)*; Hexanoyl = CCCCCC(=O)*; Pentanoyl = CCCCC(=O)* Some results are limits rather than exact numbers.

One data set relates to Rattus norvegicus. The data set is described as follows: Compound was tested in vivo for its ability to induce catalepsy in rats upon intraperitoneal administration. In kind it is functional. The following applies: ip. The procedure, abridged: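 Adult outbred male rats, 200–250 g, dosed ip with compound in saline containing 3% Tween 80. Forepaws placed on a bar 7 cm high (Morpurgo apparatus) at 0.5, 1.0, 1.5 and 2 h. Bar time scored 0–3, tested twice per session at 2-min intervals. Scores are given as percent of the maximal cumulative score (15).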
Take `NC(=O)[C@H](Cc1ccc(O)cc1)NC(=O)[C@@H]1CCCN1`: the ED50 is > 500 mg/kg.

As for `CN1CCN(C2=Nc3cc(Cl)ccc3Nc3ccccc32)CC1` [CLOZAPINE], the ED50 was > 32 mg/kg.

Consider `CCN1CCC[C@H]1CNC(=O)c1cc(S(N)(=O)=O)ccc1OC` [LEVOSULPIRIDE], for which the ED50 was > 120 mg/kg.

Regarding `CCCCCC(=O)N1CCC[C@H]1C(=O)N[C@@H](Cc1ccc(O)cc1)C(N)=O` (Hexanoyl-Pro-Tyr-NH2), the ED50 was > 500 mg/kg.

Take `NC(=O)[C@H](Cc1ccc(O)cc1)NC(=O)[C@@H]1CCCN1C(=O)Cc1ccccc1`: the ED50 was > 1000 mg/kg.

With `CCN1CCC[C@H]1CNC(=O)c1c(OC)ccc(Br)c1OC` [REMOXIPRIDE], the ED50 is 8.7 mg/kg.

As to `O=C(CCCN1CCC(O)(c2ccc(Cl)cc2)CC1)c1ccc(F)cc1` [HALOPERIDOL], the ED50 was 0.5 mg/kg.

The next data set concerns Mus musculus. The data set is described as follows: Compound was tested in vivo for its ability to antagonize apomorphine-induced climbing response in mice upon intraperitoneal administration. Format: functional. The note with it: ip. The procedure, abridged: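 C57BL/6 male mice, 22–25 g, adapted 1 h in wire mesh cages. Compound in saline with 3% Tween 80 given ip 15 min before apomorphine 5.0 mg/kg sc (in saline with 0.1% ascorbic acid). Climbing scored 0–4 every 2 min, 30 readings, from 15 min after apomorphine. Totals are expressed as % of vehicle control. ED50 with 95% confidence limits by log-dose linear regression, 8–16 mice per dose.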
The compound `CCCCC(=O)N1CCC[C@H]1C(=O)N[C@@H](Cc1ccc(O)cc1)C(N)=O` (Pentanoyl-Pro-Tyr-NH2) yielded an ED50 of 3.2 mg/kg.

As for `NC(=O)[C@H](Cc1ccc(O)cc1)NC(=O)[C@@H]1CCCN1`, the ED50 stood at 3.4 mg/kg.

For `CC(C)(C)OC(=O)N1CCC[C@H]1C(=O)N[C@@H](Cc1ccc(O)cc1)C(N)=O`, it took a dose of 2.5 mg/kg to reach the 50% effect level (ED50).

`CC(C)(C)OC(=O)N1CCC[C@@H]1C(=O)N[C@@H](Cc1ccc(O)cc1)C(N)=O` yielded an ED50 of 0.4 mg/kg.

In the case of `CCN1CCC[C@H]1CNC(=O)c1cc(S(N)(=O)=O)ccc1OC` [LEVOSULPIRIDE], it took a dose of 17.5 mg/kg to reach the 50% effect level (ED50).

Consider `CCCCCC(=O)N1CCC[C@H]1C(=O)N[C@@H](Cc1ccc(O)cc1)C(N)=O` (Hexanoyl-Pro-Tyr-NH2), for which the ED50 is 0.5 mg/kg.

Consider `NC(=O)[C@H](Cc1ccc(O)cc1)NC(=O)[C@@H]1CCCN1C(=O)Cc1ccccc1`, for which it took a dose of 2.2 mg/kg to reach the 50% effect level (ED50).

Regarding `CCCCCCCCC(=O)N1CCC[C@H]1C(=O)N[C@@H](Cc1ccc(O)cc1)C(N)=O` (Nonanoyl-Pro-Tyr-NH2), it took a dose of 0.5 mg/kg to reach the 50% effect level (ED50).

Regarding `NC(=O)[C@@H](Cc1ccc(O)cc1)NC(=O)[C@@H]1CCCN1`, the ED50 is > 16 mg/kg.

With `CCN1CCC[C@H]1CNC(=O)c1c(OC)ccc(Br)c1OC` [REMOXIPRIDE], the ED50 worked out at 1.2 mg/kg.

In the case of `NC(=O)[C@H](Cc1ccc(O)cc1)NC(=O)[C@H]1CCCN1`, the 50% effect level (ED50) was put at a dose of 3.6 mg/kg.

Compound `O=C(CCCN1CCC(O)(c2ccc(Cl)cc2)CC1)c1ccc(F)cc1` [HALOPERIDOL] gave an ED50 of 0.1 mg/kg.

Take `NC(=O)[C@@H](Cc1ccc(O)cc1)NC(=O)[C@@H]1CCCN1C(=O)Cc1ccccc1`: the ED50 is > 8 mg/kg.

As for `NC(=O)[C@H](Cc1ccc(O)cc1)NC(=O)[C@H]1CCCN1C(=O)Cc1ccccc1`, the 50% effect level (ED50) was put at a dose of 4.9 mg/kg.

System in another data set: not listed separately
The data set is described as follows: Acute toxicity on male outbred albino mice upon intraperitoneal administration. The following applies: mouse, in vivo, ip. In outline: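 Male outbred albino mice (Moscow region), 20–25 g, housed five per cage with free food and water at 21–22 °C, 40–50% humidity, 12/12 h light/dark. Single ip injection at doses up to 500–1000 mg/kg. Surviving animals were counted 2, 24 and 48 h after injection.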
Take `NC(=O)[C@H](Cc1ccc(O)cc1)NC(=O)[C@@H]1CCCN1`: the LD50 was > 500 mg/kg.

As to `CCN1CCC[C@H]1CNC(=O)c1cc(S(N)(=O)=O)ccc1OC` [LEVOSULPIRIDE], the LD50 was found to be 250 mg/kg.

Turning to `CCCCCC(=O)N1CCC[C@H]1C(=O)N[C@@H](Cc1ccc(O)cc1)C(N)=O` (Hexanoyl-Pro-Tyr-NH2), the LD50 was > 500 mg/kg.

`NC(=O)[C@H](Cc1ccc(O)cc1)NC(=O)[C@@H]1CCCN1C(=O)Cc1ccccc1`: the median lethal dose (LD50) was > 1000 mg/kg.

In the case of `CCN1CCC[C@H]1CNC(=O)c1c(OC)ccc(Br)c1OC` [REMOXIPRIDE], the LD50 came out at 302 mg/kg.

`O=C(CCCN1CCC(O)(c2ccc(Cl)cc2)CC1)c1ccc(F)cc1` [HALOPERIDOL] displayed an LD50 of 35 mg/kg.

For the next data set, the system named is Rattus norvegicus. The data set is described as follows: Compound was tested in vivo for its ability to antagonize extrapolatory behavior impairment induced by DOPA in rats upon intraperitoneal administration. In kind it is functional. The following applies: ip. The procedure, abridged:
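Outbred albino male rats, 180–200 g, placed in a water-plunged cylinder (22 °C) and must dive under its edge within 2 min; non-escapers discarded. A day later, Madopar (100 mg/kg L-DOPA + 25 mg/kg benserazide in 3% Tween 80) is given ip 60 min before testing. Compound in saline + 3% Tween 80 is given ip 10 min before Madopar. Successful escapes are recorded. ED50 with 95% confidence limits by linear regression, eight rats per dose.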
Regarding `NC(=O)[C@H](Cc1ccc(O)cc1)NC(=O)[C@@H]1CCCN1`, the ED50 was 1.6 mg/kg.

For `CN1CCN(C2=Nc3cc(Cl)ccc3Nc3ccccc32)CC1` [CLOZAPINE], the ED50 was 20 mg/kg.

`CCN1CCC[C@H]1CNC(=O)c1cc(S(N)(=O)=O)ccc1OC` [LEVOSULPIRIDE]: the ED50 was 16.5 mg/kg.

As to `CCCCCC(=O)N1CCC[C@H]1C(=O)N[C@@H](Cc1ccc(O)cc1)C(N)=O` (Hexanoyl-Pro-Tyr-NH2), the ED50 was 0.4 mg/kg.

For the compound `NC(=O)[C@H](Cc1ccc(O)cc1)NC(=O)[C@@H]1CCCN1C(=O)Cc1ccccc1`, the ED50 is 1.5 mg/kg.

For the compound `CCN1CCC[C@H]1CNC(=O)c1c(OC)ccc(Br)c1OC` [REMOXIPRIDE], the ED50 was 0.31 mg/kg.

Take `O=C(CCCN1CCC(O)(c2ccc(Cl)cc2)CC1)c1ccc(F)cc1` [HALOPERIDOL]: the ED50 is 0.14 mg/kg.

The values are drawn from ChEMBL document CHEMBL1131453, “Design of N-acylprolyltyrosine "tripeptoid" analogues of neurotensin as potential atypical antipsychotic agents” (J Med Chem, 1998).
